Test results from ChEMBL document CHEMBL4334542, “Antimalarial N 1,N 3-Dialkyldioxonaphthoimidazoliums: Synthesis, Biological Activity, and Structure-activity Relationships” (ACS Med Chem Lett, 2020).
Calls of active or inactive are those of the source. No cut-off for these calls is given here.

Assays:
[1] = system: Plasmodium falciparum; test: Antimalarial activity against asexual stage of Plasmodium falciparum W2 assessed as reduction in parasite growth incubated for 96 hrs by SYBR Green I dye-based fluorescence assay; format: functional, organism-based; conditions: W2, 96 h
[2] = system: Plasmodium falciparum; test: Antimalarial activity against asexual stage of Plasmodium falciparum K1 assessed as reduction in parasite growth incubated for 96 hrs by SYBR Green I dye-based fluorescence assay; format: functional, organism-based; conditions: K1, 96 h
Procedure, shortened: (§1)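 Asexual NF54, K1 and W2 parasites; proliferation read as SYBR Green I fluorescence. IC50 is the concentration giving 50% of the net SYBR Green I fluorescence of untreated control cultures; mean ± SEM of n = 3 independent biological replicates.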

[3] = system: Plasmodium falciparum; test: Antimalarial activity against Plasmodium falciparum NF54 early gametocytes transfected with luciferase gene incubated for 48 hrs by luciferase reporter gene assay; format: functional, organism-based; conditions: NF54, 48 h
Procedure, shortened: (§2)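 Gametocytes of NF54-Pfs16-GFP-Luc, early (>95% stage II/III) or late (>90% stage IV/V); luciferase read-out. IC50 is the concentration giving 50% reduction of luminescence; mean ± SEM of n = 3 independent biological replicates.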

[4] = system: Plasmodium falciparum; test: Antimalarial activity against asexual stage of Plasmodium falciparum NF54 assessed as reduction in parasite growth incubated for 96 hrs by SYBR Green I dye-based fluorescence assay; format: functional, organism-based; conditions: NF54, 96 h; procedure, shortened: as §1
[5] = system: Plasmodium falciparum; test: Antimalarial activity against Plasmodium falciparum NF54 late gametocytes transfected with luciferase gene incubated for 48 hrs by luciferase reporter gene assay; format: functional, organism-based; conditions: NF54, 48 h; procedure, shortened: as §2
[6] = system: Plasmodium falciparum; test: Antimalarial activity against asexual stage of Plasmodium falciparum Dd2 infected in erythrocytes assessed as reduction in parasite growth incubated for 48 hrs under hypoxic condition by Hoechst 33342 staining based flow cytometry; format: functional, organism-based; conditions: Dd2, 48 h
Procedure, shortened: (§3)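 Asexual Dd2 and 3D7 parasites in erythrocytes; DNA content of infected cells measured by Hoechst 33342 staining and FACS. IC50 is the concentration giving 50% of the net fluorescence of untreated control cultures; mean ± SD of n = 3 separate determinations.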

[7] = system: Plasmodium falciparum; test: Antimalarial activity against asexual stage of Plasmodium falciparum 3D7 infected in erythrocytes assessed as reduction in parasite growth incubated for 48 hrs under hypoxic condition by Hoechst 33342 staining based flow cytometry; format: functional, organism-based; conditions: 3D7, 48 h; procedure, shortened: as §3
[8] = system: CHO-K1; test: Cytotoxicity against CHOK1 cells assessed as reduction in cell viability incubated for 48 hrs by CellTiter 96 aqueous one solution assay; format: cell-based; conditions: Cricetulus griseus, CHO-K1, 48 h
Procedure, shortened: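 Cell growth measured by a tetrazolium dye assay. IC50 is the concentration reducing growth by 50% relative to untreated cultures; mean ± SD of n = 3 separate determinations.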

[9] = Redox cycling activity of the compound […] measured after 45 mins by phenol red reagent based horseradish peroxidase coupled assay
Procedure, shortened: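 Redox cycling EC50 determined by the phenol red horseradish peroxidase assay.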

[10] = system: Plasmodium falciparum; test: Antimalarial activity against asexual stage of Plasmodium falciparum NF54 assessed as reduction in parasite growth at 1 uM incubated for 96 hrs by SYBR Green I dye-based fluorescence assay relative to control; format: functional; design: scale not given: the % may be the effect or the level left
[11] = system: Plasmodium falciparum; test: Antimalarial activity against Plasmodium falciparum NF54 incubated for 48 hrs by [3H]-hypoxanthine incorporation assay; format: functional, organism-based
[12] = system: Plasmodium falciparum; test: Antimalarial activity against Plasmodium falciparum TM90C2B incubated for 48 hrs by [3H]-hypoxanthine incorporation assay; format: functional, organism-based
[13] = system: Plasmodium falciparum; test: Antimalarial activity against Plasmodium falciparum K1 incubated for 48 hrs by [3H]-hypoxanthine incorporation assay; format: functional, organism-based
[14] = system: Plasmodium falciparum; test: Antimalarial activity against sexual stage of Plasmodium falciparum 3D7 gametocytes assessed as reduction in parasite growth incubated for 3 days by alamar blue staining based assay; format: functional, organism-based; conditions: 3D7, 72 h
[15] = system: Plasmodium falciparum; test: Antimalarial activity against asexual stage of Plasmodium falciparum 3D7 infected in O-positive erythrocytes assessed as reduction in parasite growth incubated for 72 hrs by SYBR Green I dye-based spectrophotometric analysis; format: functional, organism-based; conditions: 3D7, 72 h

Row | SMILES | IC50 [3] | IC50 [5] | IC50 [6] | IC50 [7] | IC50 [8] | other results
1 | Cc1n(CC(C)C)c2c([n+]1C(C)C)C(=O)c1ccccc1C2=O | 229 nM | 689 nM |  |  |  | IC50 [1]: 1.96 nM; IC50 [2]: 4.22 nM; IC50 [4]: 2.36 nM
2 | COCC[n+]1c2c(n(Cc3cnccn3)c1C)C(=O)c1ccccc1C2=O [SEPANTRONIUM BROMIDE] |  |  | 45.9 nM | 38.6 nM |  | 
3 | CCCCn1c2c([n+](C3CC3)c1C)C(=O)c1ccccc1C2=O |  |  | 20.8 nM | 182 nM | 10100 nM | 
4 | CCn1c2c([n+](CC)c1C)C(=O)c1ccccc1C2=O |  |  | 19.1 nM | 6 nM | 14700 nM | 
5 | CCCC[n+]1c2c(n(C(C)C)c1C)C(=O)c1ccccc1C2=O |  |  | 14.9 nM | 11.6 nM | 80300 nM | 
6 | CCCn1c2c([n+](C3CC3)c1C)C(=O)c1ccccc1C2=O |  |  | 20.7 nM | 331 nM | 5500 nM | 
7 | CCCC[n+]1c2c(n(C)c1C)C(=O)c1ccccc1C2=O |  |  | 14.1 nM | 4.3 nM | 13100 nM | 
8 | CCCC[n+]1c2c(n(CCC)c1C)C(=O)c1ccccc1C2=O |  |  | 20.9 nM | 18.8 nM | 26800 nM | 
9 | Cc1n(CC(C)C)c2c([n+]1C)C(=O)c1ccccc1C2=O | 41 nM | 1090 nM |  |  |  | IC50 [1]: 1.85 nM; IC50 [2]: 3.4 nM; IC50 [4]: 1.92 nM
10 | CN(C)c1ccc2nc3ccc(N(C)C)cc3[s+]c2c1 [METHYLENE BLUE ANHYDROUS] | 95 nM | 143 nM |  |  |  | 
11 | Cc1nc2c(n1C)C(=O)c1ccccc1C2=O |  |  |  |  |  | Activity [9]: inactive; Activity [10]: <=50%
12 | CC[n+]1c2c(n(C(C)C)c1C)C(=O)c1ccccc1C2=O |  |  | 11.7 nM | 61.5 nM | 15100 nM | 
13 | C[C@H]1[C@H](OC(=O)CCC(=O)O)O[C@@H]2O[C@@]3(C)CC[C@H]4[C@H](C)CC[C@@H]1[C@@]24OO3 [ARTESUNATE] | 63 nM | 259 nM | 13.3 nM | 22.8 nM |  | IC50 [11]: 3.2 nM; IC50 [12]: 2.7 nM; IC50 [2]: 3.26 nM; IC50 [4]: 3 nM; IC50 [13]: 1.4 nM
14 | CCC[n+]1c2c(n(CC(C)C)c1C)C(=O)c1ccccc1C2=O | 269 nM | 842 nM |  |  |  | IC50 [1]: 2.12 nM; IC50 [2]: 4.42 nM; IC50 [4]: 2.97 nM
15 | CCCCn1c(C)nc2c1C(=O)c1ccccc1C2=O |  |  |  |  |  | Activity [9]: inactive; Activity [10]: <=50%
16 | CCn1c(C)nc2c1C(=O)c1ccccc1C2=O |  |  |  |  |  | Activity [9]: inactive; Activity [10]: <=50%
17 | Cc1n(CC(C)C)c2c([n+]1C1CC1)C(=O)c1ccccc1C2=O | 139 nM | 832 nM |  |  |  | IC50 [1]: 2.55 nM; IC50 [2]: 5.85 nM; IC50 [4]: 3.94 nM
18 | Cc1n(C)c2c([n+]1C1CC1)C(=O)c1ccccc1C2=O |  |  | 30.4 nM | 25.7 nM | 3100 nM | 
19 | CCCCn1c2c([n+](CCCC)c1C)C(=O)c1ccccc1C2=O |  |  | 43.6 nM | 50.5 nM | 30400 nM | 
20 | CCCCCCCC[n+]1c2c(n(CC(C)C)c1C)C(=O)c1ccccc1C2=O | 39 nM | 164 nM |  |  |  | IC50 [1]: 3.6 nM; IC50 [2]: 8.23 nM; IC50 [4]: 4.36 nM
21 | CCOc1ccc(-[n+]2c3c(n(C)c2C)C(=O)c2ccccc2C3=O)cc1 |  |  |  |  |  | EC50 [14]: 93 nM; EC50 [15]: 1 nM
22 | CCCn1c2c([n+](CCC)c1C)C(=O)c1ccccc1C2=O |  |  | 11.3 nM | 26.9 nM | 16200 nM | 
23 | CCOc1ccc(N(C(C)=O)C2=C(N(C)C)C(=O)c3ccccc3C2=O)cc1 |  |  |  |  |  | EC50 [14]: 319 nM; EC50 [15]: 32 nM
